High-throughput results from PubChem.
HGIII-sPLA2 inh = human group III sPLA2 inhibitors, primary screen, biochemical, QFRET, BODIPY PC-A2 liposome substrate. QFRET BODIPY PC-A2 liposome hydrolysis, fluorescence. inhibition, % at 12.2 µM. 370,000 tested, 0.56% active. Group 3 secretory phospholipase A2 (Homo sapiens), Q9NZ20. AID 743126, 2013;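 active = inhibition above mean plus 3 SD of compounds lying within the high and low control bounds, cut at about 19% in these data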;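 also: 0% = median of test compound wells and 100% = no enzyme DMSO wells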
PLCg1 inh = PLC-gamma1 enzyme inhibitors, primary screen, biochemical, fluorescence, purified enzyme. 1-phosphatidylinositol 4,5-bisphosphate phosphodiesterase gamma-1 (Homo sapiens), P19174. AID 720700, 2013. fluorogenic substrate. 370,000 tested, 0.84% active. inhibition, % at 12.2 µM; in the data active = inhibition above about 9.5%
Tb MetRS inh = T. brucei MetRS inhibitors, primary screen, biochemical, luminescence; methionyl-tRNA synthetase (Trypanosoma brucei brucei); purified T. brucei MetRS, ATP depletion, Kinase-Glo luminescence; inhibition, % at 11.9 µM; 360,000 tested, 0.4% active;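 active = inhibition above a per-plate cutoff of the control wells' mean inhibition plus 3 SD, cut at about 5.5% in these data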;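 also: 0% = DMSO wells median and 100% = median of wells with control inhibitor compound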
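Measured by: Kinase-Glo luciferase luminescence reporting remaining unconsumed ATP. Material: purified T. brucei MetRS enzyme. Doses: 11.9 µM compound single dose, 0.9% DMSO. Medium: HEPES buffer containing pyrophosphatase, BSA, spermine, DTT. Times: 15 min preincubation, 2 h reaction, all 25 °C. Reagent: methionine, ATP and bulk E. coli tRNA.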
PLCb3 inh = human PLC-beta3 inhibitors, primary screen, biochemical, fluorescence | Purified PLC-beta3, fluorogenic substrate | inhibition, % at 12.2 µM | 370,000 tested, 0.18% active | AID 720704, 2013; in the data active = inhibition above about 11%;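 also: 0% = median of compound wells on plate and 100% = full blocker control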
sPLA2 confirm = human group III sPLA2 inhibitors, confirmation, biochemical, QFRET, triplicate; recombinant hGIII-sPLA2, BODIPY PC-A2 QFRET fluorescence; inhibition, % at 12.2 µM; 2,000 tested, 34% active; shares compounds with HGIII-sPLA2 inh;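 active = mean inhibition across triplicates above the hit cutoff set in the earlier primary screen, cut at about 19% in these data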;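 also: 0% = enzyme with DMSO and 100% = DMSO wells lacking enzyme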
535nm interf = 535nm fluorescence optical interference, confirmation, artefact control for HGIII-sPLA2 inhibitor project, biochemical, QFRET; shares compounds with HGIII-sPLA2 inh; inhibition, % at 12.2 µM; BODIPY FL product fluorescence interference; 2,000 tested, 8.5% active; AID 743282, 2014;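 active = average inhibition above the solvent-only control mean plus 3 SD, cut at about 6% in these data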;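 also: 0% = DMSO with substrate plus product and 100% = DMSO with substrate alone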
BODIPY interf DR = 535nm fluorescence optical interference, dose response, artefact control for HGIII-sPLA2 inhibitor project, biochemical, QFRET; shares compounds with HGIII-sPLA2 inh; BODIPY FL product fluorescence interference, cell-free; IC50, µM; 240 tested, under 10 active; AID 743455, 2014;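 active = IC50 at or below 10 µM; inactive = IC50 above 10 µM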
* marks the source's active call; other numbers are inactive results. Only some compounds are listed: those with a hit (about 1.9% of all), similar ones and a draw of the others.

Results for Cc1ccc(-c2n[nH]c(=S)c3ccccc23)cc1 ?
HGIII-sPLA2 inh: 10; PLCg1 inh: 0; Tb MetRS inh: 1; PLCb3 inh: -6

Results for N#Cc1cc(NC2CCCC2)c([N+](=O)[O-])cc1C#N ?
HGIII-sPLA2 inh: 25*; PLCg1 inh: 6; Tb MetRS inh: 0; PLCb3 inh: -7; sPLA2 confirm: 8; 535nm interf: -1

What do the screens show for `Fc1ccc(-c2n[nH]c(=S)n2N=Cc2ccc(-c3ccccc3)cc2)cc1`?
HGIII-sPLA2 inh: 5; PLCg1 inh: -2; PLCb3 inh: -2

Results for Cc1ccc(C(C)NC(=S)NC2CCCCC2)cc1C (stereo not given) ?
HGIII-sPLA2 inh: 20*; PLCg1 inh: 5; Tb MetRS inh: 0; PLCb3 inh: -3; sPLA2 confirm: 11; 535nm interf: -4

What do the screens show for `CN(C)c1ccc(C=c2c3cc([N+](=O)[O-])ccc3n3c2cc(-c2ccccc2)[n+]3C)cc1`?
HGIII-sPLA2 inh: 48*; PLCg1 inh: 5; Tb MetRS inh: -1; PLCb3 inh: 9; sPLA2 confirm: 98*; 535nm interf: -9; BODIPY interf DR: >122

What do the screens show for `N#Cc1ccc(C=NN2CCCCCC2)cc1`?
HGIII-sPLA2 inh: 21*; PLCg1 inh: 0; Tb MetRS inh: 0; PLCb3 inh: 1; sPLA2 confirm: 23*; 535nm interf: 2

How did Cc1ccc(S(=O)(=O)N(C)C)cc1NC(=S)NNC(=O)C1CC1 do in these assays?
HGIII-sPLA2 inh: 30*; PLCg1 inh: 1; Tb MetRS inh: -1; PLCb3 inh: 3; sPLA2 confirm: 19; 535nm interf: -1

What do the screens show for `CCN(CC)S(=O)(=O)c1ccc(C)c(NC(=O)COc2ccc3c(C)cc(=O)oc3c2)c1`?
HGIII-sPLA2 inh: 20*; PLCg1 inh: -1; Tb MetRS inh: 0; PLCb3 inh: 3; sPLA2 confirm: -12; 535nm interf: -11

How did CCOc1ccc(-c2nc(CSCC(=O)NC3CCC3)c(C)o2)cc1 do in these assays?
HGIII-sPLA2 inh: -2; PLCg1 inh: -2; PLCb3 inh: -3

How did C[C@H]1[C@@H](NCc2ccccc2)CC[C@@]23CCCN2C(=O)CCC[C@@H]13 do in these assays?
HGIII-sPLA2 inh: 2; PLCg1 inh: -2; PLCb3 inh: 0

How did CC(C)C1Cc2[nH]c(=S)[nH]c(=O)c2C(c2ccc(Cl)cc2)O1 (stereo not given) do in these assays?
HGIII-sPLA2 inh: 20*; PLCg1 inh: 4; Tb MetRS inh: 0; PLCb3 inh: 0; sPLA2 confirm: 5; 535nm interf: -12

Results for CC(=O)c1ccc(NC(=O)C(C)N(C)CC(=O)Nc2cccc(F)c2)cc1 (stereo not given) ?
HGIII-sPLA2 inh: -2; PLCg1 inh: 1; Tb MetRS inh: -1; PLCb3 inh: -5

What do the screens show for `O=C(NC1CCCCN(Cc2cccc(Cl)c2)C1=O)c1ccc(Cl)cc1Cl` (stereo not given)?
HGIII-sPLA2 inh: 9; PLCg1 inh: 5; PLCb3 inh: -1

What do the screens show for `O=C1NC2(CCCCC2)Cc2ccccc21`?
HGIII-sPLA2 inh: -4; PLCg1 inh: -1; Tb MetRS inh: 0; PLCb3 inh: 2

What do the screens show for `COc1cccc(C2(O)CCN(C(=O)C3CC3)CC2)c1`?
HGIII-sPLA2 inh: 6; PLCg1 inh: 2; Tb MetRS inh: 0; PLCb3 inh: 5

How did COc1ccc(-n2c(SCC(=O)NNC(=S)Nc3ccccc3)nc3ccccc3c2=O)cc1 do in these assays?
HGIII-sPLA2 inh: 36*; PLCg1 inh: 5; PLCb3 inh: -4; sPLA2 confirm: 39*; 535nm interf: 4; BODIPY interf DR: >122

How did FC(F)(F)c1cnc(NNC(=S)Nc2cccnc2)c(Cl)c1 do in these assays?
HGIII-sPLA2 inh: 20*; PLCg1 inh: -6; Tb MetRS inh: -1; PLCb3 inh: -4; sPLA2 confirm: 33*; 535nm interf: 1; BODIPY interf DR: >122

What do the screens show for `O=C(NC(=S)Nc1cccc(Cl)c1N1CCCCC1)c1cccs1`?
HGIII-sPLA2 inh: -2; PLCg1 inh: 1; Tb MetRS inh: -1; PLCb3 inh: 2

Results for COc1cc(S(=O)(=O)n2c(C)nc3ccccc32)ccc1F ?
HGIII-sPLA2 inh: 20*; PLCg1 inh: 1; Tb MetRS inh: -1; PLCb3 inh: 3; sPLA2 confirm: 6; 535nm interf: -5

Results for O=C(NC(=S)N1CCN(C/C=C/c2ccccc2)CC1)c1ccco1 ?
HGIII-sPLA2 inh: 1; PLCg1 inh: -5; Tb MetRS inh: 0; PLCb3 inh: 3

Results for CCCCCCCCN1C(=O)[C@@H](CC(=O)NCC23CC4CC(CC(C4)C2)C3)C[C@@]2(C(=O)OC)C1=C[C@H](C(C)(C)C)O[C@@H]2C ?
HGIII-sPLA2 inh: 21*; PLCg1 inh: 4; PLCb3 inh: 0; sPLA2 confirm: -17; 535nm interf: -16

What do the screens show for `CC1CCN(c2c([N+](=O)[O-])c(=O)oc3ccccc23)CC1`?
HGIII-sPLA2 inh: 21*; PLCg1 inh: 8; Tb MetRS inh: 0; PLCb3 inh: -4; sPLA2 confirm: 4; 535nm interf: -1

Results for NC(=Nc1nc(-c2ccccn2)cc2ccccc12)c1ccccn1 ?
HGIII-sPLA2 inh: 21*; PLCg1 inh: -4; Tb MetRS inh: 0; PLCb3 inh: -3; sPLA2 confirm: -3; 535nm interf: -12

Results for CCCCOCCCNC(=O)c1ccc(OC)cc1 ?
HGIII-sPLA2 inh: 2; PLCg1 inh: 3; Tb MetRS inh: 0; PLCb3 inh: -3

How did CCOC(=O)[C@@]12CCCC3=C1N(CCC3)C(=O)[C@H]2CC(=O)NCc1ccc(C)o1 do in these assays?
HGIII-sPLA2 inh: -4; PLCg1 inh: -1; PLCb3 inh: 0

What do the screens show for `CC(=O)c1c(C)[nH]c(C(=O)Nc2ccccc2C)c1C`?
HGIII-sPLA2 inh: 8; PLCg1 inh: 2; PLCb3 inh: -2

How did S=C(Nc1ccccc1)Nc1nccs1 do in these assays?
HGIII-sPLA2 inh: 27*; PLCg1 inh: 1; Tb MetRS inh: 0; PLCb3 inh: -4; sPLA2 confirm: 30*; 535nm interf: 1; BODIPY interf DR: >122
